Screening results (PubChem BioAssay)
OX1R antag-1 – human HCRTR1 antagonism. 330,000 compounds, 0.43% hits. inhibition, % at 5 µM. O43613. CHO/OX1R cells, Fluo-8 calcium fluorescence, orexin A;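 active means inhibition above its plate's threshold, mean inhibition of all tested compounds on the plate plus 3 SD, cut at about 37% in these data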;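 further: 0% = orexin A challenge wells and 100% = SB-334867-A antagonist wells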
Target sequence (O43613 whole entry, looked up): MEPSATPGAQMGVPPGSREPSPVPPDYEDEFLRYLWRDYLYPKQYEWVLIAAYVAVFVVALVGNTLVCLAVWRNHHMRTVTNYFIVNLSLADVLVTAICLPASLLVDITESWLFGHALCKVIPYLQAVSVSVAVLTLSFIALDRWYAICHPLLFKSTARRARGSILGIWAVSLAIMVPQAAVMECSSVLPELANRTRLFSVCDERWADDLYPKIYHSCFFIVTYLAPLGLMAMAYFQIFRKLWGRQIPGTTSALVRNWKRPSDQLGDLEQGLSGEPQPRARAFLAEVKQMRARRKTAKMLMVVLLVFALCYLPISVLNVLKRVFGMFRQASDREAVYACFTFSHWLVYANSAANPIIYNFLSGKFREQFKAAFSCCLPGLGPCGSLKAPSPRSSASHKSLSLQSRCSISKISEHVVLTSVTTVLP
CHO parental Ca – counter-screen for OX1R antagonists: effect in parental CHO cells | parental CHO-K1, ATP-induced calcium, Fluo-8 fluorescence | inhibition, % at 5.6 µM | 330,000 compounds, 0.63% hits;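 active means inhibition above that plate's mean sample inhibition plus 3 SD, cut at about 26% in these data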;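 further: 0% = ATP-challenged DMSO wells and 100% = DMSO wells without ATP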
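Test system: parental CHO cells; detection: calcium-sensitive Fluo-8 fluorescence; evaluation: percent inhibition of calcium signal; also added: ATP as calcium-mobilizing challenge; repeats: one well per compound; control set: ATP-challenged DMSO wells low, unchallenged DMSO wells high; compound: single nominal dose of 5.6 µM per compound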
OXTR potentiator – human OXTR potentiation; P30559; CHO-OTR cells, Fluo-8 calcium fluorescence, potentiator mode; 0% = oxytocin EC15, 100% = EC100; activation, % at 3 µM; 320,000 compounds, 0.061% hits; AID 2445;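 active means activation above that plate's cutoff, the mean activation of tested compounds plus 3 SD, cut at about 6.6% in these data, passing the limit was not always enough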;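 further: 100% uses oxytocin at 75 nM as the full agonist control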
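Material: human OTR in CHO cells. Compound: 3.0 µM, one dose. Timing: compound 6 min at room temperature before oxytocin, 100 s read. Evaluation: % activation of max/min ratio relative to oxytocin controls. Replication: single well per compound, singlicate. Signal: Fluo-8 calcium dye fluorescence.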
V1R ag counter – V1a receptor agonism, counter-screen for OXTR agonists; P37288; CHO-V1R cells, Fluo-8 calcium fluorescence, agonist mode; 0% DMSO, 100% 3 nM vasopressin; activation, % at 3 µM; 320,000 compounds, 0.25% hits; AID 2797;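 active means activation above the mean activation of all tested compounds plus 3 SD, per screening run, cut at about 20% in these data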;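 further: signal is peak over basal fluorescence ratio across a 100 second FLIPR read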
OX1R antag-2 – antagonists of human orexin 1 receptor (OX1R). inhibition, % at 6.6 µM. O43613. 330,000 compounds, 1.8% hits. OX1R-expressing cells, FRET antagonist read-out; in the data active means inhibition mostly above about 38%, no sharp cut-off; inactive means mostly below about 40%;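 further: 0% = agonist challenge alone and 100% = reference antagonist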
OXTR agonist – activates the human oxytocin receptor; activation, % at 3 µM; 320,000 compounds, 0.32% hits; CHO-OTR cells, Fluo-8 calcium fluorescence; normalized: DMSO 0%, oxytocin 100%; P30559;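 active means activation above the mean of all tested compounds plus 3 SD, cutoff set per screening run, cut at about 20% in these data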;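 further: peak over basal fluorescence ratio from a 100 s FLIPR kinetic read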
OX1R Fluo8 conf – confirmation of human orexin 1 receptor antagonists. shares compounds with OX1R antag-1. CHO/OX1R cells, orexin A calcium Fluo-8 fluorescence. inhibition, % at 5 µM. 1,100 compounds, 38% hits. AID 492963; in the data active means inhibition above about 29%;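 further: 0% = agonist challenge alone and 100% = reference antagonist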
CHO Ca counter – counter-screen: parental CHO calcium response change, triplicate | shares compounds with OX1R antag-1 | parental CHO-K1, ATP-induced calcium, Fluo-8 fluorescence | inhibition, % at 5.6 µM | 1,100 compounds, 9.3% hits | AID 492965;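 active means inhibition above a per-plate limit, the mean inhibition of that plate's test compounds plus 3 SD, cut at about 25% in these data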;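 further: 0% = ATP challenge with DMSO and 100% = DMSO without ATP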
* = called active by the depositor. Rows were chosen to be rich in hits. Some 2.6% of all compounds tested hit in one or more screens of this group.

How did N=c1c2c(-c3ccccc3)c(-c3ccccc3)n(Cc3ccco3)c2ncn1Cc1ccccc1 do in these assays?
OX1R antag-1: 59*; CHO parental Ca: -6; OXTR potentiator: -19; V1R ag counter: 23*; OX1R antag-2: 15; OXTR agonist: 21*; OX1R Fluo8 conf: 43*; CHO Ca counter: 2

Results for CCOc1ccc(N2CC(C(=O)NC3CCSC3=O)CC2=O)cc1 (stereo not given) ?
OX1R antag-1: -12; CHO parental Ca: 3; OXTR potentiator: -3; V1R ag counter: -1; OX1R antag-2: 10; OXTR agonist: -1

What do the screens show for `CCOC(=O)c1cc2c(=O)n3cccc(C)c3nc2n(CCOC)c1=NC(C)=O`?
OX1R antag-1: -20; CHO parental Ca: -22; OXTR potentiator: -4; V1R ag counter: 0; OX1R antag-2: 19; OXTR agonist: -1

What do the screens show for `O=c1cc(CN2CC(O)Cc3ccc4ccccc4c32)nc2sccn12` (stereo not given)?
OX1R antag-1: 71*; CHO parental Ca: -12; OXTR potentiator: -8; V1R ag counter: 3; OX1R antag-2: 47; OXTR agonist: 4; OX1R Fluo8 conf: 57*; CHO Ca counter: -6

What do the screens show for `C[C@]1(CO)CCC[C@@]2(C)C1CC[C@@H](CO)[C@@H]2CCc1ccoc1` (stereo not given in full)?
OX1R antag-1: -18; CHO parental Ca: 2; OXTR potentiator: -10; V1R ag counter: 3; OX1R antag-2: -6; OXTR agonist: 4

Results for COc1ccc(/C=C2\SC(=S)N(NC(=O)c3ccncc3)C2=O)cc1OC ?
OX1R antag-1: -19; CHO parental Ca: -6; OXTR potentiator: -5; V1R ag counter: 0; OX1R antag-2: 22; OXTR agonist: 0

Results for CCOC(=O)c1ccc(C(=O)OCC)c(NC(=S)Nc2ccc([N+](=O)[O-])cc2OC)c1 ?
OX1R antag-1: -22; CHO parental Ca: -18; OXTR potentiator: 5; V1R ag counter: 3; OX1R antag-2: 24; OXTR agonist: 2

Results for COc1ccc(NS(=O)(=O)c2ccc(NC(=S)NC(=O)C(C)C)cc2)cc1 ?
OX1R antag-1: 31; CHO parental Ca: 18; OXTR potentiator: -22; V1R ag counter: 24*; OX1R antag-2: 31; OXTR agonist: 20*; OX1R Fluo8 conf: 32*; CHO Ca counter: 13

How did CC(C)C(NC(=O)Cc1ccccc1)C(=O)N1CCN(c2cccc(Cl)c2)CC1 (stereo not given) do in these assays?
OX1R antag-1: 41*; CHO parental Ca: 5; OXTR potentiator: -11; V1R ag counter: 9; OX1R antag-2: 22; OXTR agonist: 11; OX1R Fluo8 conf: 21; CHO Ca counter: 19

What do the screens show for `Cc1cccc(N2CCN(C(=O)c3ccc(CS(=O)Cc4cccc(Cl)c4)o3)CC2)c1C` (stereo not given)?
OX1R antag-1: 31; CHO parental Ca: 21; OXTR potentiator: -12; V1R ag counter: 6; OX1R antag-2: 12; OXTR agonist: 4; OX1R Fluo8 conf: 7; CHO Ca counter: -7

What do the screens show for `Cc1nc(CC(=O)NNS(=O)(=O)c2cccc(Cl)c2Cl)cs1`?
OX1R antag-1: -2; CHO parental Ca: -10; OXTR potentiator: -5; V1R ag counter: 0; OX1R antag-2: 4; OXTR agonist: 0

Results for Cc1nn(-c2ccccc2)c2nc(N)c(C#N)c(-c3ccc(O)c(O)c3)c12 ?
OX1R antag-1: 36; CHO parental Ca: 3; OXTR potentiator: -11; V1R ag counter: 5; OX1R antag-2: 9; OXTR agonist: 4; OX1R Fluo8 conf: 34*; CHO Ca counter: 6

Results for CCOc1cc(S(=O)(=O)Nc2ccccc2CC)ccc1Cl ?
OX1R antag-1: 56*; CHO parental Ca: -6; OXTR potentiator: -11; V1R ag counter: 0; OX1R antag-2: 34; OXTR agonist: 0; OX1R Fluo8 conf: 1; CHO Ca counter: -11

What do the screens show for `CCOC(=O)Cn1c2ccccc2c2nc3ccccc3nc21`?
OX1R antag-1: -12; CHO parental Ca: -8; OXTR potentiator: -13; V1R ag counter: 2; OX1R antag-2: 15; OXTR agonist: 0

What do the screens show for `O=C(NCC1CCCO1)c1ccc(NS(=O)(=O)c2ccccc2)cc1` (stereo not given)?
OX1R antag-1: -8; CHO parental Ca: -8; OXTR potentiator: -6; V1R ag counter: 1; OX1R antag-2: 12; OXTR agonist: 1

What do the screens show for `Cc1ccc(Oc2cnc3ccccc3n2)cc1`?
OX1R antag-1: -3; CHO parental Ca: 0; OXTR potentiator: -7; V1R ag counter: 0; OX1R antag-2: 8; OXTR agonist: -1

Results for CCCn1c2ccccc2c2nc3ccccc3nc21 ?
OX1R antag-1: 28; CHO parental Ca: -29; OXTR potentiator: -7; V1R ag counter: 1; OX1R antag-2: 72; OXTR agonist: -2; OX1R Fluo8 conf: 12; CHO Ca counter: -14

How did O=C(COC(=O)CCS(=O)(=O)c1ccc(F)cc1)NC1CCCCC1 do in these assays?
OX1R antag-1: -15; CHO parental Ca: -9; OXTR potentiator: 3; V1R ag counter: 1; OX1R antag-2: 8; OXTR agonist: 0

What do the screens show for `COc1cc(-c2noc(C)c2C(=O)NCCCn2ccnc2)cc(OC)c1OC`?
OX1R antag-1: -2; CHO parental Ca: 5; OXTR potentiator: 3; V1R ag counter: 1; OX1R antag-2: 2; OXTR agonist: 0

What do the screens show for `Clc1cccc(-c2nnc(SC/C=C/c3ccccc3)n2Cc2ccco2)c1`?
OX1R antag-1: 49*; CHO parental Ca: 19; OXTR potentiator: -5; V1R ag counter: 2; OX1R antag-2: 12; OXTR agonist: 2; OX1R Fluo8 conf: 13; CHO Ca counter: -3

How did O=C1NCC(COc2ccc(Cl)cc2)O1 (stereo not given) do in these assays?
OX1R antag-1: -9; CHO parental Ca: -8; OXTR potentiator: 0; V1R ag counter: 0; OX1R antag-2: 4; OXTR agonist: -1

How did CCc1sc(C(=O)Nc2ccc3c(c2)OCCO3)cc1Br do in these assays?
OX1R antag-1: -19; CHO parental Ca: -5; OXTR potentiator: -7; V1R ag counter: -1; OX1R antag-2: 20; OXTR agonist: -1
